Results as given in ChEMBL document CHEMBL1133874, “Synthesis of N(1)-substituted analogues of (2R,4R)-4-amino-pyrrolidine-2,4-dicarboxylic acid as agonists, partial agonists, and antagonists of group II metabotropic glutamate receptors” (Bioorg Med Chem Lett, 2001).

Assays:
Format in all cases: functional
[1] = target: T1, Metabotropic glutamate receptor 3 (Rattus norvegicus, UniProt P31422); assay: Inhibitory concentration required for antagonistic activity at Metabotropic glutamate receptor 3
T1 sequence (P31422 whole entry): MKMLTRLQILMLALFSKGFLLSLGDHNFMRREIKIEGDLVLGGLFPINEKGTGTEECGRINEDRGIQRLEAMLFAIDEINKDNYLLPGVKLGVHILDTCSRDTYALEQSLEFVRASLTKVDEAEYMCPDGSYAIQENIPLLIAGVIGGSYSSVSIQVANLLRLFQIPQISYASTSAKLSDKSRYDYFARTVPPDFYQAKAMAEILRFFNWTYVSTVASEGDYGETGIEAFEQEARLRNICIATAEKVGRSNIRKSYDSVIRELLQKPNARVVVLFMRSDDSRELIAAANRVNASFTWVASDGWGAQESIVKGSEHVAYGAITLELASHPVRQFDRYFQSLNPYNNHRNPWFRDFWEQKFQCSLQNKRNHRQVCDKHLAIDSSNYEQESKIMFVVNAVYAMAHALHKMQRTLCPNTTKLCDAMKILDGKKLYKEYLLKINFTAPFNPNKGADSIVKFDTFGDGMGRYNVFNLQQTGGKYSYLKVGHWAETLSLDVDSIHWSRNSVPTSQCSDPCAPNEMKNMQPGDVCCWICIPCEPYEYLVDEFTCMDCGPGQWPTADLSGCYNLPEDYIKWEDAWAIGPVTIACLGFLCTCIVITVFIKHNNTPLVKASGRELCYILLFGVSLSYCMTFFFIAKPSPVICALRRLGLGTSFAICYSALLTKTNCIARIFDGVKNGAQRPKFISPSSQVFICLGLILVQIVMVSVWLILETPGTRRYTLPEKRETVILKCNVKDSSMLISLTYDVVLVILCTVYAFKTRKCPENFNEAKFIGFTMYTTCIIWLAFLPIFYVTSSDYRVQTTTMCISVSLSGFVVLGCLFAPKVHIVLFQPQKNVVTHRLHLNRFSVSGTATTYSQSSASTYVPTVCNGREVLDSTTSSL

[2] = target: T2, Metabotropic glutamate receptor 6 (Rattus norvegicus, UniProt P35349); assay: Effective concentration required for agonistic activity at Metabotropic glutamate receptor 6
T2 sequence (P35349 whole entry): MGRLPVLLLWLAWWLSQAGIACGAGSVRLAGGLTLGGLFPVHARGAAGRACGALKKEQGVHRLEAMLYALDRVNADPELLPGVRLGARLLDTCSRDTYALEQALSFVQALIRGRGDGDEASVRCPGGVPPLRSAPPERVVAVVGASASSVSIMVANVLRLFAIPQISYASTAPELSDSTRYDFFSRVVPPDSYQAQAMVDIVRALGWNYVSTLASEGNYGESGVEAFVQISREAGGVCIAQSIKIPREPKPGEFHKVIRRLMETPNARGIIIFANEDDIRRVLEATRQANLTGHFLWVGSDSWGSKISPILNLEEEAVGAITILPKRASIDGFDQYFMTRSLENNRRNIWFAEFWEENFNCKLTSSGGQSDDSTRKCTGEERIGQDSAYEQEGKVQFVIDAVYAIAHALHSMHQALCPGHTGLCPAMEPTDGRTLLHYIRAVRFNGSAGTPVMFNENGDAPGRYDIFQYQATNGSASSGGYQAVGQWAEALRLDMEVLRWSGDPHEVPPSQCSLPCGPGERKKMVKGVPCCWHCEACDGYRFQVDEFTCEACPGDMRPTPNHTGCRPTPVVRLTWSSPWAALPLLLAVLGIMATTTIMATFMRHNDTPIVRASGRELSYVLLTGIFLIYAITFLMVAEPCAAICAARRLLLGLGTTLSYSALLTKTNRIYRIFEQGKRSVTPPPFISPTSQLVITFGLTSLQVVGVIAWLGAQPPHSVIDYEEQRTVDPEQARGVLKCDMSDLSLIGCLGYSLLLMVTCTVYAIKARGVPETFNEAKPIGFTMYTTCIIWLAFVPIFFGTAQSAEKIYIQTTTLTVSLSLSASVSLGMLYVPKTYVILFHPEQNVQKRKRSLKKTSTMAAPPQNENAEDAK

[3] = target: T1, Metabotropic glutamate receptor 3; assay: Effective concentration required for agonistic activity at Metabotropic glutamate receptor 3
Method in brief: (§1)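 Agonist activity at mGluR3, stably expressed in CHO cells together with a chimeric construct. Dose-response curves; means ± SEM from at least three experiments run in triplicate.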

[4] = target: T3, Metabotropic glutamate receptor 2 (Rattus norvegicus, UniProt P31421); assay: Effective concentration required for agonistic activity at Metabotropic glutamate receptor 2
T3 sequence (P31421 whole entry): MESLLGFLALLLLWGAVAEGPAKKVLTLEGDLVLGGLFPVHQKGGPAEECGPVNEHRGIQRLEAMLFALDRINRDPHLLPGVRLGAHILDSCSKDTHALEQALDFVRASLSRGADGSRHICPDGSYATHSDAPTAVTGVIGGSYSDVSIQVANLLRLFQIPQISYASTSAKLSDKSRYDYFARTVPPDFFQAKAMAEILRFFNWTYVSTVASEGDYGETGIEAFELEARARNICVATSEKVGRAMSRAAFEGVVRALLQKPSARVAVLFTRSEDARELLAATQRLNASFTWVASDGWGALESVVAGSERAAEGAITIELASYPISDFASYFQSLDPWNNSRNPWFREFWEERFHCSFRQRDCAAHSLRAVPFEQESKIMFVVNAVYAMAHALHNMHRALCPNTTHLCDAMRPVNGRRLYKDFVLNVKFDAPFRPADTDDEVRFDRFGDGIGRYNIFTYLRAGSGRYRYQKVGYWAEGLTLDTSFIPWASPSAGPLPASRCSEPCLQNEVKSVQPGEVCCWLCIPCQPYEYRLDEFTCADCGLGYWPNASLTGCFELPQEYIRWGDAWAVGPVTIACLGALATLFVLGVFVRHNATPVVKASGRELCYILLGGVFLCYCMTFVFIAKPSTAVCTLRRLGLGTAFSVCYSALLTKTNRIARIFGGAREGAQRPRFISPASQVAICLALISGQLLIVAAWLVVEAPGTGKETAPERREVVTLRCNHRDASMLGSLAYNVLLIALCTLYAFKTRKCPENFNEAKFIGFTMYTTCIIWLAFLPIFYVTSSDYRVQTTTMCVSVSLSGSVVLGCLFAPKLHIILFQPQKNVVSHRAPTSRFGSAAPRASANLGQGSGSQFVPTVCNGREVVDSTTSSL

[5] = target: T1, Metabotropic glutamate receptor 3; assay: Inhibitory concentration required for antagonistic activity at Metabotropic glutamate receptor 3; Not active
[6] = target: T3, Metabotropic glutamate receptor 2; assay: Inhibitory concentration required for antagonistic activity at Metabotropic glutamate receptor 2; Not active
Method in brief: (§2)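 Antagonism at mGluR2 stably expressed in CHO cells, tested against 2 μM glutamate and read as forskolin-induced cAMP formation. Dose-response curves; means ± SEM from at least three experiments run in triplicate.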

[7] = target: T3, Metabotropic glutamate receptor 2; assay: Effective concentration required for agonistic activity at Metabotropic glutamate receptor 2; Not active
[8] = target: T1, Metabotropic glutamate receptor 3; assay: Effective concentration required for agonistic activity at Metabotropic glutamate receptor 3; Not active; method in brief: as §1
[9] = target: T2, Metabotropic glutamate receptor 6; assay: Effective concentration for agonistic activity at Metabotropic glutamate receptor 6; Not active
[10] = target: T2, Metabotropic glutamate receptor 6; assay: Effective concentration required for partial agonistic activity at Metabotropic glutamate receptor 6; Partial agonist
[11] = target: T3, Metabotropic glutamate receptor 2; assay: Effective concentration required for partial agonistic activity at Metabotropic glutamate receptor 2; Partial agonist
[12] = target: T3, Metabotropic glutamate receptor 2; assay: Inhibitory concentration required for antagonistic activity at Metabotropic glutamate receptor 2; method in brief: as §2
[13] = target: T1, Metabotropic glutamate receptor 3; assay: Effective concentration required for partial agonistic activity at Metabotropic glutamate receptor 3; Partial agonist; method in brief: as §1

Which IC50 [1] does the source give for N[C@]1(C(=O)O)C[C@H](C(=O)O)N(C(C(=O)O)c2ccccc2)C1 (some centres not stated) here?
The IC50 was 21 µM.

What about the EC50 [2] of the same compound?
The EC50 was 22 µM.

Which results are given for N[C@]1(C(=O)O)C[C@H](C(=O)O)N(Cc2ccccc2[N+](=O)[O-])C1?
EC50 [2]: 110 µM; EC50 [3]: 6.8 µM; EC50 [4]: 4 µM

For Cl.Cl.N[C@]1(C(=O)O)C[C@H](C(=O)O)N(Cc2cccc(C(=O)O)c2)C1, which IC50 [5] is on record?
Its IC50 is “Not Active”.

What about the EC50 [2] of the same compound?
Its EC50 is 57 µM.

And the IC50 [6]?
The IC50 was “Not Active”.

And the EC50 [7]?
Its EC50 is “Not Active”.

And the EC50 [8]?
Its EC50 is “Not Active”.

How did the IC50 [1] turn out when N[C@]1(C(=O)O)C[C@H](C(=O)O)N(Cc2cccc([N+](=O)[O-])c2)C1 was run?
Its IC50 is 93 µM.

And the EC50 [2]?
Its EC50 is 100 µM.

Which IC50 [5] does the source give for Cl.Cl.N[C@]1(C(=O)O)C[C@H](C(=O)O)N(Cc2ccccc2C(=O)O)C1 here?
The IC50 was “Not Active”.

And the EC50 [9]?
Its EC50 is “Not Active”.

What about the EC50 [8] of the same compound?
The EC50 was “Not Active”.

What about the EC50 [4] of the same compound?
Its EC50 is 33 µM.

For N[C@]1(C(=O)O)C[C@H](C(=O)O)N(Cc2ccccc2O)C1, which IC50 [1] is on record?
The IC50 was 27 µM.

What about the EC50 [4] of the same compound?
Its EC50 is 6.1 µM.

What about the EC50 [10] of the same compound?
Its EC50 is 88 µM.

Cl.Cl.N[C@]1(C(=O)O)C[C@H](C(=O)O)N(Cc2ccc(C(=O)O)cc2)C1 was tested. Which IC50 [5] did it give?
The IC50 was “Not Active”.

And the EC50 [2]?
The EC50 was 58 µM.

What about the EC50 [11] of the same compound?
The EC50 was 4.7 µM.

What about the EC50 [8] of the same compound?
Its EC50 is “Not Active”.

With Cl.Cl.Cl.N[C@]1(C(=O)O)C[C@H](C(=O)O)N(Cc2ccccn2)C1 as the compound, how does the EC50 [9] read?
The EC50 was “Not Active”.

And the EC50 [3]?
Its EC50 is 37 µM.

What about the EC50 [4] of the same compound?
The EC50 was 37 µM.

Which IC50 [5] does the source give for Cl.Cl.N[C@]1(C(=O)O)C[C@H](C(=O)O)N(Cc2ccc([N+](=O)[O-])cc2)C1 here?
The IC50 was “Not Active”.

And the EC50 [9]?
Its EC50 is “Not Active”.

What about the EC50 [8] of the same compound?
Its EC50 is “Not Active”.

And the EC50 [4]?
Its EC50 is 160 µM.

What does the source list for Cl.Cl.Cl.Nc1ccccc1CN1C[C@@](N)(C(=O)O)C[C@@H]1C(=O)O?
IC50 [5]: Not Active; EC50 [9]: Not Active; EC50 [8]: Not Active; EC50 [4]: 35 µM

With CC(N)(C(=O)O)c1ccc(C(=O)O)cc1 (configuration not stated) as the compound, how does the IC50 [12] read?
Its IC50 is 290 µM.

And the IC50 [1]?
The IC50 was 270 µM.

What about the EC50 [9] of the same compound?
The EC50 was “Not Active”.

Which results are given for Cl.Cl.N[C@]1(C(=O)O)C[C@H](C(=O)O)N(Cc2cc([N+](=O)[O-])cc([N+](=O)[O-])c2)C1?
IC50 [5]: Not Active; EC50 [2]: 210 µM; IC50 [6]: Not Active; EC50 [7]: Not Active; EC50 [8]: Not Active

How did the EC50 [9] turn out when N[C@@]1(C(=O)O)CN[C@@H](C(=O)O)C1 was run?
Its EC50 is “Not Active”.

What about the EC50 [3] of the same compound?
The EC50 was 1.7 µM.

And the EC50 [4]?
Its EC50 is 0.48 µM.

For Cl.Cl.N[C@]1(C(=O)O)C[C@H](C(=O)O)N(Cc2ccccc2C#Cc2ccccc2)C1, which IC50 [1] is on record?
The IC50 was 23 µM.

What about the EC50 [9] of the same compound?
The EC50 was “Not Active”.

For COc1ccc(CN2C[C@@](N)(C(=O)O)C[C@@H]2C(=O)O)cc1, which IC50 [1] is on record?
The IC50 was 190 µM.

And the EC50 [2]?
The EC50 was 320 µM.

How did the IC50 [5] turn out when Cl.Cl.N[C@]1(C(=O)O)C[C@H](C(=O)O)N(CC(=O)O)C1 was run?
The IC50 was “Not Active”.

What about the EC50 [9] of the same compound?
The EC50 was “Not Active”.

What about the EC50 [11] of the same compound?
The EC50 was 0.61 µM.

And the EC50 [8]?
The EC50 was “Not Active”.

For Cl.Cl.N[C@]1(C(=O)O)C[C@H](C(=O)O)N(Cc2cccc(O)c2)C1, which IC50 [5] is on record?
The IC50 was “Not Active”.

And the EC50 [9]?
The EC50 was “Not Active”.

What about the EC50 [8] of the same compound?
The EC50 was “Not Active”.

What about the EC50 [4] of the same compound?
Its EC50 is 950 µM.

How did the IC50 [1] turn out when CC(N)(C(=O)O)C1CC1C(=O)O (configuration not stated) was run?
The IC50 was 68 µM.

What about the EC50 [9] of the same compound?
The EC50 was “Not Active”.

For N[C@]1(C(=O)O)C[C@H](C(=O)O)N(Cc2ccccc2Br)C1, which EC50 [2] is on record?
The EC50 was 310 µM.

What does the source list for Cl.Cl.Cl.Nc1ccc(CN2C[C@@](N)(C(=O)O)C[C@@H]2C(=O)O)cc1?
IC50 [5]: Not Active; EC50 [9]: Not Active; EC50 [11]: 2.3 µM; EC50 [8]: Not Active

Which EC50 [2] does the source give for N[C@]1(C(=O)O)C[C@H](C(=O)O)N(Cc2ccc(O)cc2)C1 here?
Its EC50 is 74 µM.

And the EC50 [13]?
Its EC50 is 7.5 µM.

What about the EC50 [4] of the same compound?
The EC50 was 24 µM.
